Assay results published in publication PMC7141409 (Journal of biomolecular NMR, 2019).

Assays:
[1] = system: ^15N-OsIAA11^72−125 (W104-P105 peptide bond); assay: Nzz-exchange: catalyzed cis-trans exchange of W104-P105; type: biochemical, rice
Method in brief: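 15N-labeled OsIAA11 72–125 substrate (800μM) with 16μM enzyme (LRT2 mutant or homolog) in NMR buffer (50mM KCl, 20mM KPO4, 3mM TCEP, 5mM NaN3, 0.1% protease inhibitor cocktail, pH=6.67). Protein concentrations were set by A280 using theoretical extinction coefficients. Nzz-exchange spectra were processed to give the observed cis-trans exchange rate (kexobs) of the W104-P105 bond with uncertainties.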

[2] = Succinyl-Ala-Ala-Pro-Phe-NH-Mec; cited from earlier work
[3] = system: rice; conditions: rice strain with OsIAA11 P106L; cited from earlier work
[4] = system: E3 ubiquitin ligase SCF^TIR1; conditions: rice strain with OsIAA11 P106L; cited from earlier work

| Molecule | Nzz exchange crosspeaks / activity ([1]; 16μM enzyme, 800μM OsIAA11^72–125) | Nzz-measured kexobs ([1]; 1H-15N Nzz exchange, 16μM enzyme, 800μM OsIAA11^72–125, NMR buffer pH=6.67) [s⁻¹] | Activity relative to WT LRT2 on OsIAA11 ([1]; Nzz, % of WT LRT2 activity) [%] | kcat/Km relative to hCypA [2] | Lateral root development [3] | Proteasomal degradation [4] |
| --- | --- | --- | --- | --- | --- | --- |
| PPIB: petidyl-prolyl isomerase B from E. coli (Uniprot entry P23869) (protein, UniProt P23869 1-164, looked up) Peptidyl-prolyl cis-trans …: MVTFHTNHGDIVIKTFDDKAPETVKNFLDYCREGFYNNTIFHRVINGFMIQGGGFEPGMKQKATKEPIKNEANNGLKNTRGTLAMARTQAPHSATAQFFINVVDNDFLNFSGESLQGWGYCVFAEVVDGMDVVDKIKGVATGRSGMHQDVPKEDVIIESVTVSE | clear exchange crosspeaks | 0.37 ± 0.04 | 60 | more than an order of magnitude higher kcat/Km than hCypA |  |  |
| OsIAA11 P106L: OsIAA11 P106L mutation (directly adjacent to the W104-P105 peptide bond) (protein, UniProt Q75GK0 1-233, looked up, variant P106L) Auxin-responsive protein IAA11: MAGLGFDETELRLGLPGAGELAARSSGKRGFAETIDLKLKLQPAAPAAVSGEEGAQEDKEDADAAAAAADEKMSMKRSASQSSVVTAEPDPDKPRAPKAQVVGWPLVRSFRKNVLAEKCKAAALVKVSMDGAPYLRKIDVAMYKSYPELSMAFQNMFTSFTIGKCGSHQQLKESNKLRDDLEYVPTYEDKDGDWMLVGDVPWEMFVESCKRLRIMKGSEAIGLAPRAVEKCKS |  |  |  |  | no induction of lateral root development | evades proteasomal degradation |
